The target of series [1] is T1, NAD-dependent protein deacetylase sirtuin-1 (Homo sapiens) (UniProt Q96EB6).
T1 sequence (whole entry): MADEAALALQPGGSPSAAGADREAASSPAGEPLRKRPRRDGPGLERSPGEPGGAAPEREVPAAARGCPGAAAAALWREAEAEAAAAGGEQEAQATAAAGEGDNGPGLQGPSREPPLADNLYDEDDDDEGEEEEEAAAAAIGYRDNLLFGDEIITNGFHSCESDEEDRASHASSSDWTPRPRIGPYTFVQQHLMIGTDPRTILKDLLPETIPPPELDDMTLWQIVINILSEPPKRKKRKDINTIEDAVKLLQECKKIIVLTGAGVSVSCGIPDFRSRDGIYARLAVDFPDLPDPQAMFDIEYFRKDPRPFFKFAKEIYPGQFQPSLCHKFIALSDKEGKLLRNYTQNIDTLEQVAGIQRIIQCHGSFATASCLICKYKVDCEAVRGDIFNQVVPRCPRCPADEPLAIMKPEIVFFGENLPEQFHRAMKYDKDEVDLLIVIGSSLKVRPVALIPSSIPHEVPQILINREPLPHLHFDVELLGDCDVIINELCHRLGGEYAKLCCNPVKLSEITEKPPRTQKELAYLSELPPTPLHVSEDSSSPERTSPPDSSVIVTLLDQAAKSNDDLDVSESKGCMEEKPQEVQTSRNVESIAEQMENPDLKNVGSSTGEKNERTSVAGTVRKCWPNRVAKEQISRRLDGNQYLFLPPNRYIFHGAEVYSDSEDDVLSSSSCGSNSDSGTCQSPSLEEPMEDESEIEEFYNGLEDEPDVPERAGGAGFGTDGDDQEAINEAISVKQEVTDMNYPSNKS
Put plainly: Activation of SIRT1 (unknown origin) at 10 to 20 ug/mL using Fluor de Lys-SIRT1 peptide by in vitro enzyme-based SIRT1-NAD/NADH assay. The gist of the method: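 SIRT1 enzyme at 0.02 U/μL in Tris-HCl pH 8.0 buffer with BSA, MgCl2, KCl and NaCl, preincubated with compound for 5 min at room temperature. Reaction started with 500 μM NAD+ and 100 μM Fluor de Lys-SIRT1 substrate (stock solution), run 1 h at room temperature. Quenched with Developer II plus 2 mM nicotinamide for 30 min, then fluorescence read at ex 360/em 450 nm. DMSO and no-enzyme controls.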

The target in series [2] is T1, NAD-dependent protein deacetylase sirtuin-1 (Homo sapiens). Put plainly: Activation of flag-tagged SIRT1 (unknown origin) expressed in HEK293 cells at 10 to 20 ug/mL after 12 hrs by SIRT1-p53 luciferase reporter gene based assay. The format is cell-based.
The target is the same in series [3]. Put plainly: Activation of SIRT1 (unknown origin) expressed in HEK293 cells assessed as increase in NAD+/NADH ratio at 10 to 20 ug/mL after 12 hrs. The class given is cell-based. Put shortly:
(§1)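 HEK293 cells grown in DMEM with 10% FBS at 37 °C, 5% CO2, and treated with compound for 12 h. NAD+/NADH ratio measured in whole-cell extracts with a red-fluorescence NAD/NADH quantitation kit.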

For series [4] the target is unchanged. Put plainly: Activation of SIRT1 (unknown origin) expressed in HEK293 cells assessed as increase in NAD+/NADH ratio at 2.5 to 5 ug/mL after 12 hrs. The class given is cell-based. The gist of the method:
as §1

Series [5] shares this target. Put plainly: Activation of flag-tagged SIRT1 (unknown origin) expressed in HEK293 cells after 12 hrs by SIRT1-p53 luciferase reporter gene based assay. The class given is cell-based.
For series [6] the target is unchanged. Put plainly: Activation of flag-tagged SIRT1 (unknown origin) expressed in HEK293 cells at 2.5 to 5 ug/mL after 12 hrs by SIRT1-p53 luciferase reporter gene based assay. The format is cell-based.
In series [7] the test system is HEK293. Put plainly: Toxicity against HEK293 cells at 10 to 20 ug/ml. The following applies: human. The format is cell-based.

From ChEMBL document CHEMBL3352070, “Dammarane triterpenes as potential SIRT1 activators from the leaves of Panax ginseng” (J Nat Prod, 2014) come the findings set out here.

Each structure is given as a SMILES string. Calls of active or inactive are those of the source. No cut-off for these calls is given here.

Take `CC(C)(O)/C=C/C[C@](C)(O)[C@H]1CC[C@]2(C)[C@@H]1C(=O)C[C@@H]1[C@@]3(C)CCC(=O)C(C)(C)[C@@H]3[C@@H](O)C[C@]12C`: the Activity result in series [1] was “Dose-dependent effect”. Moreover, the result in series [2] and in series [3] was Active.

With `CC(C)=CCC[C@](C)(O)[C@H]1CC[C@]2(C)[C@@H]1[C@H](O)C[C@@H]1[C@@]3(C)CC[C@H](O[C@@H]4O[C@H](CO)[C@@H](O)[C@H](O)[C@H]4O[C@@H]4O[C@H](CO)[C@@H](O)[C@H](O)[C@H]4O)C(C)(C)[C@@H]3CC[C@]12C`, the result in series [4], in series [5] and in series [6] was Active. For the same compound, the Activity result in series [1] was “Dose-dependent effect”; in series [7], “Toxic”.

As to `CC(C)=CCC[C@](C)(O)[C@H]1CC[C@]2(C)[C@@H]1C(=O)C[C@@H]1[C@@]3(C)CCC(=O)C(C)(C)[C@@H]3[C@@H](O)C[C@]12C`, the Activity result in series [1] was “Dose-dependent effect”. In addition, the outcome in series [2] and in series [3] was Active.

For `CC(C)=CCC[C@@](C)(O)[C@H]1CC[C@]2(C)[C@@H]1[C@H](O)C[C@@H]1[C@@]3(C)CC[C@H](O[C@@H]4O[C@H](CO)[C@@H](O)[C@H](O)[C@H]4O[C@@H]4O[C@H](CO)[C@@H](O)[C@H](O)[C@H]4O)C(C)(C)[C@@H]3CC[C@]12C`, the Activity entry in series [5] is “Dose-dependent effect”.

Consider `CC(C)=CC/C=C(\C)[C@H]1CC[C@]2(C)[C@@H]1[C@H](O)C[C@@H]1[C@@]3(C)CC[C@H](O)C(C)(C)[C@@H]3[C@@H](O)C[C@]12C`, for which the outcome in series [4] and in series [6] was Active. Besides, the Activity result in series [1] was “Dose-dependent effect”; in series [7], “Toxic”.
